According to ChEMBL document CHEMBL4130355, “Development of a series of novel 4-anlinoquinazoline derivatives possessing quinazoline skeleton: Design, synthesis, EGFR kinase inhibitory efficacy, and evaluation of anticancer activities in vitro” (Eur J Med Chem, 2017):
Activity calls are given as the source filed them. The rule behind the calls is not given here.

Columns and labels:
HepG2 [1] = test: Cell cycle arrest in human HepG2 assessed as accumulation at G0/G1 phase at 5 uM after 48 hrs by propidium iodide-staining based flow cytometry (reference value: 69.40%); assay type: functional
Method in brief: (§1)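 HepG2 cells at 5.0 × 10^5/well were grown 24 h, then treated at 0, 2.5, 5.0 or 10.0 µM for 48 h alongside medium-only wells. Cells fixed in 70% ice-cold ethanol for ≥24 h, treated with RNase A at 37 °C for 30 min, then stained with propidium iodide for 30 min at 4 °C in the dark. DNA content read by flow cytometry. Average of at least three experiments.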

HepG2 [2] = test: Induction of apoptosis in human HepG2 cells assessed as late apoptotic cells at 10 uM after 48 hrs by Annexin V-FITC/propidium iodide double staining-based flow cytometry (reference value: 4.3%); assay type: functional
HepG2 [3] = test: Antiproliferative activity against human HepG2 cells at 100 uM after 24 hrs by MTT assay realtive to control; assay type: functional
Method in brief: (§2)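 MTT assay in triplicate wells. Cells (2 × 10^3/well) were attached 24 h, then treated at 0.1, 1, 10, 50 or 100 µM for 24, 48 or 72 h. MTT added for 4 h, SDS solubilisation, absorbance at 570/650 nm. Inhibition = 1 − (OD treated − blank)/(OD control − blank). Reported as mean ± SD of three independent experiments.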

A549 [4] = test: Antiproliferative activity against human A549 cells at 0.1 uM after 48 hrs by MTT assay relative to control; assay type: functional; method in brief: as §2
A549 [5] = test: Antiproliferative activity against human A549 cells at 10 uM after 48 hrs by MTT assay relative to control; assay type: functional; method in brief: as §2
HepG2 [6] = test: Induction of apoptosis in human HepG2 cells assessed as intracellular free Ca2+ levels at 10 uM after 48 hrs by FL1 channel/FACS analysis (reference value: 14.2%); assay type: functional
Method in brief: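 HepG2 seeded at 5.0 × 10^5 cells/mL, 24 h at 37 °C in 5% CO2, then treated 48 h (2.5–20 µM). Harvested cells were washed in ice-cold PBS and loaded with 4 µM Fluo-3/AM for 30 min. After trypsinizing, they were washed twice and resuspended in HEPES, and fluorescence was measured in the FL-1 channel by flow cytometry. Values are averages of at least three independent experiments.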

[7] = biological target: T1, Epidermal growth factor receptor (Homo sapiens, UniProt P00533); settings: HEK293, at 1 pM
HepG2 [8] = test: Induction of apoptosis in human HepG2 cells assessed as viable cells at 2.5 uM after 48 hrs by Annexin V-FITC/propidium iodide double staining-based flow cytometry (reference value: 86.4%); assay type: functional; settings: HepG2, 48 h, read-out: Activity
HepG2 [9] = test: Antiproliferative activity against human HepG2 cells at 0.1 uM after 24 hrs by MTT assay realtive to control; assay type: functional; method in brief: as §2
HepG2 [10] = test: Induction of apoptosis in human HepG2 cells assessed as budded nuclei formation at 2.5 to 20 uM after 48 hrs by Hoechst 33342/propidium iodide double staining based laser scanning confocal microscopy; assay type: functional, cell-based
Method in brief: (§3)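 HepG2 plated at 5.0 × 10^4 cells/well in DMEM with 10% FBS, 24 h at 37 °C, then treated 48 h (2.5–20 µM). After two ice-cold PBS washes, cells were stained with Hoechst 33342/PI mixed 1:1 for 30 min at 37 °C in the dark, washed three times, and imaged by laser scanning confocal microscopy at 200×.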

HepG2 [11] = test: Induction of apoptosis in human HepG2 cells assessed as early apoptotic cells at 2.5 uM after 48 hrs by Annexin V-FITC/propidium iodide double staining-based flow cytometry (reference value: 8.7%); assay type: functional
[12] = biological target: T1, Epidermal growth factor receptor; settings: HEK293, at 0.0001 µM
[13] = biological target: T1, Epidermal growth factor receptor; settings: HEK293, at 1 µM
HepG2 [14] = test: Cell cycle arrest in human HepG2 assessed as accumulation at S phase after 48 hrs by propidium iodide-staining based flow cytometry; assay type: functional; method in brief: as §1
HepG2 [15] = test: Cell cycle arrest in human HepG2 assessed as accumulation at S phase at 2.5 uM after 48 hrs by propidium iodide-staining based flow cytometry (reference value: 21.46%); assay type: functional; method in brief: as §1
HepG2 [16] = test: Antiproliferative activity against human HepG2 cells at 0.1 uM after 72 hrs by MTT assay realtive to control; assay type: functional; method in brief: as §2
[17] = biological target: T1, Epidermal growth factor receptor; settings: HEK293, at 0.01 µM
HepG2 [18] = test: Cell cycle arrest in human HepG2 assessed as accumulation at G2/M phase at 2.5 uM after 48 hrs by propidium iodide-staining based flow cytometry (reference value: 9.13%); assay type: functional; method in brief: as §1
HepG2 [19] = test: Cytotoxicity against human HepG2 cells at 40 uM after 48 hrs by LDH release assay (reference value: 100%); assay type: functional
Method in brief: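 HepG2 seeded at 1.0 × 10^5 cells/well, grown 24 h at 37 °C in 5% CO2, then dosed for 48 h. LDH in supernatant read on plate reader per kit. Maximal release (100% cytotoxicity) came from lysis with 2% (V/V) lysate for 1 h at 37 °C; medium-only cells served as natural release. Triplicate, three independent runs.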

HepG2 [20] = test: Induction of apoptosis in human HepG2 cells assessed as nuclear fragmentation at 2.5 to 20 uM after 48 hrs by Hoechst 33342/propidium iodide double staining based laser scanning confocal microscopy; assay type: functional, cell-based; method in brief: as §3
MCF7 = test: Antiproliferative activity against human MCF7 cells after 72 hrs by MTT assay; assay type: functional, cell-based; settings: MCF7, 72 h
HepG2 [21] = test: Induction of apoptosis in human HepG2 cells assessed as early apoptotic cells at 10 uM after 48 hrs by Annexin V-FITC/propidium iodide double staining-based flow cytometry (reference value: 8.7%); assay type: functional
A549 [22] = test: Antiproliferative activity against human A549 cells at 50 uM after 48 hrs by MTT assay relative to control; assay type: functional; method in brief: as §2
A549 [23] = test: Antiproliferative activity against human A549 cells after 48 hrs by MTT assay; assay type: functional, cell-based; settings: A549, 48 h
Method in brief: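 MTT read-out. Cells seeded at 2 × 10^3/well, attached 24 h at 37 °C in 5% CO2, then exposed to 0.1–100 µM for 24, 48 or 72 h. MTT for 4 h, formazan dissolved in 10% SDS/NH4Cl for 10 h, absorbance at 570 nm corrected at 650 nm. % inhibition computed against untreated and blank wells. IC50 is the mean of at least three independent experiments.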

HepG2 [24] = test: Induction of apoptosis in human HepG2 cells assessed as viable cells at 10 uM after 48 hrs by Annexin V-FITC/propidium iodide double staining-based flow cytometry (reference value: 86.4%); assay type: functional; settings: HepG2, 48 h, read-out: Activity
HepG2 [25] = test: Induction of mitochondrial membrane potential loss in human HepG2 cells assessed as mitochondrial membrane potential levels at 10 uM after 48 hrs by rhodamine-123 dye based FACS analysis (reference value: 90.4%); assay type: functional
HepG2 [26] = test: Induction of apoptosis in human HepG2 cells assessed as late apoptotic cells at 2.5 uM after 48 hrs by Annexin V-FITC/propidium iodide double staining-based flow cytometry (reference value: 4.3%); assay type: functional

T1 sequence (P00533 whole entry): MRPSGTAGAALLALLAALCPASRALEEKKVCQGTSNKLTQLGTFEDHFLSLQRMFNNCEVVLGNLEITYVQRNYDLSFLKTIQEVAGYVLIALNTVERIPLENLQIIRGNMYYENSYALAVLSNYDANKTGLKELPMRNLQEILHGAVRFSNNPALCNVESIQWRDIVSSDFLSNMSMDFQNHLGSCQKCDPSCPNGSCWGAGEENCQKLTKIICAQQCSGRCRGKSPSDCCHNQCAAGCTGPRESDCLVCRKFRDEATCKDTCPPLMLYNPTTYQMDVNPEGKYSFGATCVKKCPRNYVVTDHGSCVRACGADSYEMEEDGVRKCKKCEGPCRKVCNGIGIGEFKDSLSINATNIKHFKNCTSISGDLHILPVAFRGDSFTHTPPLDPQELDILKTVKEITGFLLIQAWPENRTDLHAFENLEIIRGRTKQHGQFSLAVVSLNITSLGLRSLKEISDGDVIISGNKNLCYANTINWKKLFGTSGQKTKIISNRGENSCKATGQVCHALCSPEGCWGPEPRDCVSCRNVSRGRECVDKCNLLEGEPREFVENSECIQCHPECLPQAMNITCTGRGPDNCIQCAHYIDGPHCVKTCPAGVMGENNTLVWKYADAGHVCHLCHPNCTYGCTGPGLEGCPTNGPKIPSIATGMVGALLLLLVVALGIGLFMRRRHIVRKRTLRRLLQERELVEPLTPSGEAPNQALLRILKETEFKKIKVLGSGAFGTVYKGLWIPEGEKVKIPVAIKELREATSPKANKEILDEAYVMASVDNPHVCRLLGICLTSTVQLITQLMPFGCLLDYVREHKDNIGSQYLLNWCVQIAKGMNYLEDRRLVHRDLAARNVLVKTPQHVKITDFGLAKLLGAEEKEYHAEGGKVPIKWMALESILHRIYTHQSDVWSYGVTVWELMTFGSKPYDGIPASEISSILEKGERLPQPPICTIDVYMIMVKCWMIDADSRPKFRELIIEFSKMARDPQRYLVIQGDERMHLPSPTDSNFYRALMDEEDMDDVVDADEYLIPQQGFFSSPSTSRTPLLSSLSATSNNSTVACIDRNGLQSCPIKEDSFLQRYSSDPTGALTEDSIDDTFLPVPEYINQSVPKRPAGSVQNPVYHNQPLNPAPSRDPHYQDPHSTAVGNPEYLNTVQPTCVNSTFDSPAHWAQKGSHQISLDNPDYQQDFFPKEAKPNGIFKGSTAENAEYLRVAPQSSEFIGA

In the case of COc1cc2c(Nc3ccc(C#N)cc3)ncnc2cc1OCCCN1CCC(c2ccccc2)CC1, the Activity (HepG2 [1]) is reported as 65.53%, the Activity (HepG2 [2]) is reported as 0.1% and the Activity (HepG2 [3]) is reported as 101%. The Activity (A549 [4]) was 1.3%, the Activity (A549 [5]) was 13.5% and the Activity (HepG2 [6]) was 48.9%. For the same molecule, the inhibition [7] was 16%, the viability at 2.5 µM (HepG2 [8]) was 47.5% and the Activity (HepG2 [9]) was 4.4%. The Activity (HepG2 [10]) was “Active”, the Activity (HepG2 [11]) was 48.6% and the inhibition [12] was 39.1%. The inhibition [13] was 94.3%, the Activity (HepG2 [14]) was “Dose-dependent effect” and the Activity (HepG2 [15]) was 22.44%. It also gave an Activity (HepG2 [16]) of 7.4%, an inhibition [17] of 61.8% and an Activity (HepG2 [18]) of 10.49%. The Activity (HepG2 [19]) was 41.17%, the Activity (HepG2 [20]) was “Active” and the IC50 (MCF7) was 9.8 µM. It also gave an Activity (HepG2 [21]) of 98.6%, an Activity (A549 [22]) of 75.5% and an IC50 (A549 [23]) of 20.6 µM. For the same molecule, the viability at 10 µM (HepG2 [24]) was 1.3%, the Activity (HepG2 [25]) was 84% and the Activity (HepG2 [26]) was 3.8%.
